Experimental data: ChEMBL document CHEMBL1153437, “Inhibition of monoamine oxidase B by N-methyl-2-phenylmaleimides” (Bioorg Med Chem, 2009)
Active and inactive are the calls of the source. No cut-off for these calls is given here.

Tests used:
[1] = Stability in pH 7.4 sodium phosphate buffer assessed as hydrolysis at 100 uM after 30 mins; format: physicochemical; conditions: read-out: Activity
Procedure, shortened: (§1)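 Compound (100 µM, or 10 µM where stated) in 100 mM sodium phosphate buffer, pH 6.4–8.0, with 4% DMSO, held at 37 °C in quartz cuvettes. UV–vis spectra (230–500 nm) recorded at intervals. Remaining compound was calculated from the loss of absorbance at its longest-wavelength maximum (337–354 nm) using its molar absorptivity; hydrolysis is expressed as percent.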

[2] = Inhibition of MAO-B in baboon liver microsome assessed as MMDP+ formation; format: microsomes, Papio hamadryas
Procedure, shortened: (§2)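 Baboon liver mitochondrial fraction (0.15 mg protein/mL) as MAO-B source; substrate MMTP 30–120 µM with varied inhibitor concentrations, 4% DMSO cosolvent. Incubation at 37 °C for 10 min, stopped with perchloric acid, centrifuged; MMDP⁺ read at 420 nm (ε 25,000 M⁻¹). Ki from the x-intercept of a replot of Lineweaver–Burk slopes versus inhibitor concentration; single determination, replot R² ≥0.99.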

[3] = species on record: Papio hamadryas; experiment: Inhibition of MAO-B in baboon liver microsome assessed as MMDP+ formation at 14 uM up to 60 mins; format: microsomes
Procedure, shortened: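 Baboon liver mitochondria (0.3 mg protein/mL) preincubated with inhibitor (14 µM) in 100 mM sodium phosphate pH 7.4 at 37 °C for 0, 15, 30 or 60 min. Then diluted to 0.15 mg protein/mL (inhibitor 7 µM final) with MMTP 90 µM and incubated 15 min at 37 °C. Perchloric acid stop, MMDP⁺ read at 420 nm; triplicate, mean ± SEM.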

[4] = Stability in pH 7.4 sodium phosphate buffer assessed as hydrolysis at 10 uM after 30 mins; format: physicochemical; conditions: read-out: Activity; procedure, shortened: as §1
[5] = Stability in pH 7.4 sodium phosphate buffer assessed as hydrolysis at 100 uM at 360 mins; format: physicochemical; conditions: read-out: Activity; procedure, shortened: as §1
[6] = Stability in pH 8 sodium phosphate buffer assessed as hydrolysis at 100 uM at 360 mins; format: physicochemical; conditions: read-out: Activity; procedure, shortened: as §1
[7] = Stability in pH 7 sodium phosphate buffer assessed as hydrolysis at 100 uM at 360 mins; format: physicochemical; conditions: read-out: Activity; procedure, shortened: as §1
[8] = Stability in pH 6.4 to 8 phosphate buffer at 100 uM up to 360 mins; format: physicochemical; conditions: pH 6.4, 6 h; procedure, shortened: as §1
[9] = Stability in pH 6.4 to 8 phosphate buffer at 100 uM; format: physicochemical; conditions: pH 6.4, 100 µM; procedure, shortened: as §1
[10] = species on record: Papio hamadryas; experiment: Inhibition of MAO-B in baboon liver microsome assessed as MMDP+ formation at 13 uM after 60 mins relative to control; values are per cent of control
[11] = species on record: Papio hamadryas; experiment: Competitive inhibition of MAO-B in baboon liver microsome by Lineweaver-Burke plot; format: microsomes; procedure, shortened: as §2
[12] = species on record: Papio hamadryas; experiment: Inhibition of MAO-B in baboon liver microsome assessed as MMDP+ formation at 13 uM after 30 mins relative to control; values are per cent of control
[13] = species on record: Papio hamadryas; experiment: Inhibition of MAO-B in baboon liver microsome assessed as MMDP+ formation at 13 uM after 240 mins relative to control; values are per cent of control
[14] = species on record: Papio hamadryas; experiment: Inhibition of MAO-B in baboon liver microsome assessed as MMDP+ formation at 13 uM after 120 mins relative to control; values are per cent of control
[15] = species on record: Papio hamadryas; experiment: Inhibition of MAO-B in baboon liver microsome assessed as MMDP+ formation at 13 uM after 180 mins relative to control; values are per cent of control
[16] = biological target: T1, Amine oxidase [flavin-containing] B (Homo sapiens, UniProt P27338); experiment: Inactivation of human […] assessed as half time at 0.8 mM; conditions: 800 µM
T1 sequence (P27338 whole entry): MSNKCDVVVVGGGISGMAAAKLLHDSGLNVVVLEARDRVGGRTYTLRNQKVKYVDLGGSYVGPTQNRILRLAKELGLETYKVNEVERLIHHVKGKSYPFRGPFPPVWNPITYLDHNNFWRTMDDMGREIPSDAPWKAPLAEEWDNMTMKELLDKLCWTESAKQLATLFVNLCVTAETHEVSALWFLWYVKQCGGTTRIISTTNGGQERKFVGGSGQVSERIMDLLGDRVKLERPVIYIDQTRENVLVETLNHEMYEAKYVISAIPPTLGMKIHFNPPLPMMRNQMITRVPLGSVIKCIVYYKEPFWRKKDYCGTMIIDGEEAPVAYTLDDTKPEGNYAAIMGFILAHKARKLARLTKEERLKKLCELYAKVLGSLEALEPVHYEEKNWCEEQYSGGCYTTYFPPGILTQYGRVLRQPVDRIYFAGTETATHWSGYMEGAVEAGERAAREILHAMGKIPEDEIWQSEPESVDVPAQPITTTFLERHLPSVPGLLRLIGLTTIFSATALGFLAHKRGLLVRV

Row | Compound | degraded at 0.5 h, 100 µM [1] [%] | Ki [2] [µM] | other results
1 | CCN1C(=O)C=CC1=O [N-ETHYLMALEIMIDE] | – | – | Time [16]: 8 h
2 | COc1cccc(C2=CC(=O)N(C)C2=O)c1 | 40 | 8.56 | –
3 | CN1C(=O)C=C(c2cccc(C(F)(F)F)c2)C1=O | 40 | 11 | –
4 | CN1C(=O)C=C(c2cccc(Br)c2)C1=O | 40 | 6.99 | –

The remaining compounds from weak to strong by Ki [2], led by results:

Row | degraded at 0.5 h, 100 µM [1] [%] | Ki [2] [µM] | Compound | other results
5 | 40 | 8.6 | Cc1cccc(C2=CC(=O)N(C)C2=O)c1 | –
6 | 40 | 6.66 | CN1C(=O)C=C(c2cccc(Cl)c2)C1=O | residual activity [10]: 66%; Activity [11]: Active; residual activity [12]: 52%; residual activity [13]: 84%; residual activity [14]: 68%; residual activity [15]: 80%
7 | 40 | 5.73 | CN1C(=O)C=C(c2cccc(F)c2)C1=O | –
8 | 2.8 | 3.49 | CN1C(=O)C=C(c2ccccc2)C1=O | Activity [3]: inactive; degraded at 0.5 h, 10 µM [4]: 1%; degraded at 6 h, 100 µM [5]: 31.4%; degraded at 6 h, 100 µM [6]: 73.8%; degraded at 6 h, 100 µM [7]: 13%; Activity [8]: Stable; Activity [9]: Stable
